Source: PubChem BioAssay AID2363 (The Scripps Research Institute Molecular Screening Center, 2010)

Target: Protein phosphatase methylesterase 1 (Homo sapiens) (UniProt Q9Y570)
Assay: cellular PME-1 inhibition of PP2A demethylation, late-stage follow-up, orthogonal assay for PME-1 inhibitor project, HeLa cells, demethylated PP2A western blot (AID 2363)
Details: demethylated PP2A western blot chemiluminescence, stronger effect = higher value
Procedure, shortened: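 System: HeLa cells in culture with endogenous PME-1; Reagent: cellular PP2A as the PME-1 demethylation substrate; Compound dosing: 5 and 20 µM compound; Times: compound exposure of cells at 37 °C; Signal: SDS-PAGE immunoblot with HRP antibody against demethylated PP2A C-terminus, chemiluminescence; Read-out: % inhibition of PP2A demethylation.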

[1] = PP2A demethylation inhibition, at 20 µM

Chain of Protein phosphatase methylesterase 1 (Homo sapiens) (Q9Y570 whole entry, looked up): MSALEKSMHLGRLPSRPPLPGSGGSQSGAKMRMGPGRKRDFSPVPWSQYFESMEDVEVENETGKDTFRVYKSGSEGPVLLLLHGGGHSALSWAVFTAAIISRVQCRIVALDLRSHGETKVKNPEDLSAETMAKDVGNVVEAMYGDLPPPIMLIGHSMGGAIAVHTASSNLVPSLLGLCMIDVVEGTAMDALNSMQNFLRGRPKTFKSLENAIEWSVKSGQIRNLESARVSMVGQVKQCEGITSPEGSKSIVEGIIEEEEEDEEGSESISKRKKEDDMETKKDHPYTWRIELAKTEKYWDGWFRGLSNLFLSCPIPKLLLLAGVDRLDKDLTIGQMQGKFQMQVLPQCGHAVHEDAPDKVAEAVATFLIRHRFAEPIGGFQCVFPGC

| SMILES | inhibition [1] [%] | inhibition (at 5 µM) [%] |
| --- | --- | --- |
| N#C/C(=C\c1cccn1S(=O)(=O)c1cccc([N+](=O)[O-])c1)S(=O)(=O)c1ccc(F)cc1 | 98 | 65 |
| N#C/C(=C\c1cccn1S(=O)(=O)c1cccc(C#N)c1)S(=O)(=O)c1ccc(F)cc1 | 95 | 60 |
